Laboratory results from ChEMBL document CHEMBL5046221, “Identification of Pyrimidine-Based Lead Compounds for Understudied Kinases Implicated in Driving Neurodegeneration” (J Med Chem, 2022).
pIC50: −log10 of the molar value.

Assays:
[1] = target: T1, MAP/microtubule affinity-regulating kinase 4 (Homo sapiens, UniProt Q96L34); assay: Displacement of tracer K5 from NLuc fused MARK4 (unknown origin) expressed in HEK293 cells by NanoBRET assay; type: cell-based
T1 sequence (Q96L34 whole entry): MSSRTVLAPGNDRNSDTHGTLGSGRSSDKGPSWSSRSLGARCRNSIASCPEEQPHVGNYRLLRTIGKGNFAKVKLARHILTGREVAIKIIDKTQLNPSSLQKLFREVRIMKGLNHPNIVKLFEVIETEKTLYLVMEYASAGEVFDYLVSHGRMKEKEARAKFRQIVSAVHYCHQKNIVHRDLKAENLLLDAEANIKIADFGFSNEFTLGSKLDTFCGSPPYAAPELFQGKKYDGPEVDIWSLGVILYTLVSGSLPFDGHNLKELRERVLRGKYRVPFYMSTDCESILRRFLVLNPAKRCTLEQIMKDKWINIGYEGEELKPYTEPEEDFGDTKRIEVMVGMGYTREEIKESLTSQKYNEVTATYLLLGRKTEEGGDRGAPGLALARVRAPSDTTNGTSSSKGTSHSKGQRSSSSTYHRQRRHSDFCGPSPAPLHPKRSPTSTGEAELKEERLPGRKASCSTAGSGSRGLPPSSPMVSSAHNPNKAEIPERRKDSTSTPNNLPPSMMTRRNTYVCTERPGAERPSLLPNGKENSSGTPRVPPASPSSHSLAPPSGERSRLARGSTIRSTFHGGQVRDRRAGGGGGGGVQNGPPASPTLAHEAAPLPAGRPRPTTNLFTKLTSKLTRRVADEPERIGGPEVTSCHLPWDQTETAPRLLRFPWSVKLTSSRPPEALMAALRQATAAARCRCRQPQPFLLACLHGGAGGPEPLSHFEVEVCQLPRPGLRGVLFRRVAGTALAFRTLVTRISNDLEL

[2] = Kinetic solubility of compound in PBS at pH 7.4 incubated for 24 hrs by chemiluminscent nitrogen detection method; type: physicochemical; details: buffer, pH 7.4, 24 h
Summary of the method: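 Filtrates were quantified by total chemiluminescent nitrogen determination against a calibration curve, with correction for background nitrogen from DMSO and medium.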

[3] = target: T2, BMP-2-inducible protein kinase (Homo sapiens, UniProt Q9NSY1); assay: Inhibition of 1recombinant human BMP2K using myelin basic protein as substrate incubated for 120 mins in presence of [gamma-33P-ATP] by radiometric scintillation assay
[4] = target: Serine/threonine-protein kinase SIK2 (Homo sapiens, UniProt Q9H0K1); assay: Inhibition of recombinant human SIK2 (1 to 276 residues) using KKKVSRSGLYRSPSMPENLNRPR as substrate measured after 40 mins in presence of [gamma33P]ATP by radiometric scintillation counting method
Summary of the method: (§1)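 Eurofins radiometric kinase assay run at ATP equal to Km for each kinase. 9-point dose–response in duplicate gives the IC50.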

[5] = target: Activin receptor type-1 (Homo sapiens, UniProt Q04771); assay: Inhibition of human ALK2 (147 to end residues) using casein as substrate incubated for 40 mins in presence of [gamma-33ATP] by scintillation counting based radiometry assay
Summary of the method: (§2)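 Eurofins radiometric enzymatic assay with ATP at Km for each kinase. IC50 was derived from a 9-point dose–response curve run in duplicate.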

[6] = target: Bone morphogenetic protein receptor type-1B (Homo sapiens, UniProt O00238); assay: Inhibition of recombinant human BMPR1B (148 to end residues) using casein as substrate incubated for 40 mins in presence of [gamma-33P-ATP] by radiometric scintillation assay; summary of the method: as §2
[7] = target: T3, Serine/threonine-protein kinase 17B (Homo sapiens) (UniProt O94768); assay: Inhibition of full length recombinant human DRAK2 using KKRPQRRYSNVF as substrate at 1 uM incubated for 120 mins in presence of [gamma-33P-ATP] by radiometric scintillation assay relative to control
T3 sequence (whole entry): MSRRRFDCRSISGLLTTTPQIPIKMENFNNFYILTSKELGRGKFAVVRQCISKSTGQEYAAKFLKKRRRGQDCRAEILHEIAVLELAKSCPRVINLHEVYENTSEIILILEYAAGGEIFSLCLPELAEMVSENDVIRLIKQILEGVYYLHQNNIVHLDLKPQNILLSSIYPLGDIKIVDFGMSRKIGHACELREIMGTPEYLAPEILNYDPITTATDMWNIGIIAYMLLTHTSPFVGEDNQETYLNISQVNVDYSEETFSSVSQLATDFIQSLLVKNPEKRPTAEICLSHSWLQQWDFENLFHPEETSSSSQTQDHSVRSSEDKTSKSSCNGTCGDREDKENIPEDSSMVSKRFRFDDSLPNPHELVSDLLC
Summary of the method: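 Eurofins radiometric kinase assay with ATP at Km for each kinase. Compound was tested at a single 1 μM concentration in duplicate, and the result is reported as percent of control.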

[8] = target: T2, BMP-2-inducible protein kinase; assay: Residual activity of human BMP2K at 1 uM using peptide as substrate incubated for 120 mins in presence of [gamma-33P-ATP] by radiometric scintillation assay relative to control
[9] = target: Serine/threonine-protein kinase PRP4 homolog (Homo sapiens, UniProt Q13523); assay: Inhibition of recombinant human PRP4 (663 to end residues) using casein as substrate incubated for 120 mins in presence of [gamma-33P-ATP] by radiometric scintillation assay; summary of the method: as §2
[10] = target: T4, Inhibitor of nuclear factor kappa-B kinase subunit epsilon (Homo sapiens, UniProt Q14164); assay: Inhibition of full length recombinant human IKKepsilon using casein as substrate incubated for 40 mins in presence of [gamma-33P-ATP] by radiometric scintillation assay; summary of the method: as §1
T4 sequence (Q14164 whole entry): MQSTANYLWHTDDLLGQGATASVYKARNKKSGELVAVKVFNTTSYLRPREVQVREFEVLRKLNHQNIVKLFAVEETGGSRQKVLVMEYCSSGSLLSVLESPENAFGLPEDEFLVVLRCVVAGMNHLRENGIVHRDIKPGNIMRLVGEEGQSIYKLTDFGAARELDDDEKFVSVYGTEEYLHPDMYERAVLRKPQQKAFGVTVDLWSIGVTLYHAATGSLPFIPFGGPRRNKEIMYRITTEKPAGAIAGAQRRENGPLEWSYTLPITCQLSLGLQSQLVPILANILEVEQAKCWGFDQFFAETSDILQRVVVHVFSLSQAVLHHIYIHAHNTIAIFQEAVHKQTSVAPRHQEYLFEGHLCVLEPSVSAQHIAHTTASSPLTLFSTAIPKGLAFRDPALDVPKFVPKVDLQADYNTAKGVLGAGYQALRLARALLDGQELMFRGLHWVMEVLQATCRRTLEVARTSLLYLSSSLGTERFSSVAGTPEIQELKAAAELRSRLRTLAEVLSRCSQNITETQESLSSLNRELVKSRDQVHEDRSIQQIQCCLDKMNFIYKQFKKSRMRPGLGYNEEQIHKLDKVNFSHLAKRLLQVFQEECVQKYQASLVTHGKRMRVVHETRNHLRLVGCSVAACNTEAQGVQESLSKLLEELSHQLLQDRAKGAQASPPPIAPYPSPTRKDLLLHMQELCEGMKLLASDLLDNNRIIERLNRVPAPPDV

T2 sequence (Q9NSY1 whole entry, looked up, the tested form may be a part): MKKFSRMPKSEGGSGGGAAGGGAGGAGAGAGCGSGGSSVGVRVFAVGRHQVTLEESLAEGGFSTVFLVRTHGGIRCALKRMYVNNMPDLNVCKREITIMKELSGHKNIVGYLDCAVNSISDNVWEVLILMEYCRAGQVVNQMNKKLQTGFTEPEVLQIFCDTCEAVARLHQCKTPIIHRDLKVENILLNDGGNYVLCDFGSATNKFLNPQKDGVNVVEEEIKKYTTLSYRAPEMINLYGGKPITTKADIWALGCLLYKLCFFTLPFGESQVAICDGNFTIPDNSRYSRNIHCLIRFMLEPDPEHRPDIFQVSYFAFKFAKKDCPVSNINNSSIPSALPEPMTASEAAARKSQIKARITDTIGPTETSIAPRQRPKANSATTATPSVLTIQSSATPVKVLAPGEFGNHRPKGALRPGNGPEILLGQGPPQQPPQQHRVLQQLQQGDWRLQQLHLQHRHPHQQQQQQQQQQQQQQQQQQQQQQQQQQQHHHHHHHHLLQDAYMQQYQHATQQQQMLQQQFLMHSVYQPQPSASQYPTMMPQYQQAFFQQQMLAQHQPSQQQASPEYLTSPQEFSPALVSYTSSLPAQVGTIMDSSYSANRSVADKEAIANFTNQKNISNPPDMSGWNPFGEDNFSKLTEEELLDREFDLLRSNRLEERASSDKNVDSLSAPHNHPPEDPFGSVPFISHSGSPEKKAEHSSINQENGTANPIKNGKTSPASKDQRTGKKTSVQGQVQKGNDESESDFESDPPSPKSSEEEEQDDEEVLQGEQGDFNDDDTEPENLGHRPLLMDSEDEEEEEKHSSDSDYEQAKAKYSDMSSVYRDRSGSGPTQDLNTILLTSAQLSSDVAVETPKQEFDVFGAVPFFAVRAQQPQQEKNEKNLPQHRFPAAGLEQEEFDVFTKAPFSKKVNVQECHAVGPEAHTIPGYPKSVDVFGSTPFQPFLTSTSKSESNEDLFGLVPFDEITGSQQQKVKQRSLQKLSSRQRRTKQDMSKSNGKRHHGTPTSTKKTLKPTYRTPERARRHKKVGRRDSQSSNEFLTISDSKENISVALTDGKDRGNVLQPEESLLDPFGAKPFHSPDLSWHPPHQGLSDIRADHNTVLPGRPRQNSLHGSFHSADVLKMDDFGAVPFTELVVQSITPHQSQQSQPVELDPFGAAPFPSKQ
Sequence of Bone morphogenetic protein receptor type-1B (O00238 whole entry): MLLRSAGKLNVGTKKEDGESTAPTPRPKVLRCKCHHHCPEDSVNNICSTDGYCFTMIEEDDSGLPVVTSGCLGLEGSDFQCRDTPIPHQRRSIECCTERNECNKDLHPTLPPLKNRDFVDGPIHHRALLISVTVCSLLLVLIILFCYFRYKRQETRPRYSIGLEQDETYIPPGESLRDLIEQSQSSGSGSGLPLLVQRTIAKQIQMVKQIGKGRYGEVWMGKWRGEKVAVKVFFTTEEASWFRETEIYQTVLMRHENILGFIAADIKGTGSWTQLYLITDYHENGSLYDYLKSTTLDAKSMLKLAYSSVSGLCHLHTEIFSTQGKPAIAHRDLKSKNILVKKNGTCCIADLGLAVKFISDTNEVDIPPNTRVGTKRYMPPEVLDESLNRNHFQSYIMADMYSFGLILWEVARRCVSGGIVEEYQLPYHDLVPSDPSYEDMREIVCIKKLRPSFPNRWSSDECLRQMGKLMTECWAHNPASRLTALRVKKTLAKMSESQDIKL
Sequence of Serine/threonine-protein kinase PRP4 homolog (Q13523 whole entry): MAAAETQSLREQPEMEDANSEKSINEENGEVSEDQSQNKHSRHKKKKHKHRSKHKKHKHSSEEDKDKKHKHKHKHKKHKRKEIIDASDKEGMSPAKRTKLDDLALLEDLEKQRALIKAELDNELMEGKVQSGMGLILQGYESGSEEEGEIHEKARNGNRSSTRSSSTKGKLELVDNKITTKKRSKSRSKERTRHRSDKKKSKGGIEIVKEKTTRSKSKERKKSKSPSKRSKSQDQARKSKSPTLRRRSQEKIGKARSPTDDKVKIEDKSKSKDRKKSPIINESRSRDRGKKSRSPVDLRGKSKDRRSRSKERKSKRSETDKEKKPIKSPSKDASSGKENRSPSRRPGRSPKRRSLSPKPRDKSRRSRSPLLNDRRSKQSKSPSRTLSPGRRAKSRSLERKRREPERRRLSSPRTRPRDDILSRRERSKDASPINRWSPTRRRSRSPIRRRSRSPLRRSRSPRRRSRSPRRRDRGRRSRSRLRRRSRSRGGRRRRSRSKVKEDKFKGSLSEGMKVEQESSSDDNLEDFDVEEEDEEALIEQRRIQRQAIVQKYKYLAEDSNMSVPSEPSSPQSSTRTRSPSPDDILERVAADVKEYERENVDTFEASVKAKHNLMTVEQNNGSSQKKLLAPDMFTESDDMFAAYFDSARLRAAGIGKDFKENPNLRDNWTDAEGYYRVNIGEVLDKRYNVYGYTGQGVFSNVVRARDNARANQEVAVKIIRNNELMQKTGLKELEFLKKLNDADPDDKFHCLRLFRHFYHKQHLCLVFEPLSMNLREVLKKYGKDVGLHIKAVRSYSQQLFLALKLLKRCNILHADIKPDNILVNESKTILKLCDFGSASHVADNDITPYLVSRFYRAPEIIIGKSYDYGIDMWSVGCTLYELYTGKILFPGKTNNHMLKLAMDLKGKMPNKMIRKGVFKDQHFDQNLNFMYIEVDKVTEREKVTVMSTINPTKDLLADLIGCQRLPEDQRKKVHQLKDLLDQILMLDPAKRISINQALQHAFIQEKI
Sequence of Activin receptor type-1 (Q04771 whole entry): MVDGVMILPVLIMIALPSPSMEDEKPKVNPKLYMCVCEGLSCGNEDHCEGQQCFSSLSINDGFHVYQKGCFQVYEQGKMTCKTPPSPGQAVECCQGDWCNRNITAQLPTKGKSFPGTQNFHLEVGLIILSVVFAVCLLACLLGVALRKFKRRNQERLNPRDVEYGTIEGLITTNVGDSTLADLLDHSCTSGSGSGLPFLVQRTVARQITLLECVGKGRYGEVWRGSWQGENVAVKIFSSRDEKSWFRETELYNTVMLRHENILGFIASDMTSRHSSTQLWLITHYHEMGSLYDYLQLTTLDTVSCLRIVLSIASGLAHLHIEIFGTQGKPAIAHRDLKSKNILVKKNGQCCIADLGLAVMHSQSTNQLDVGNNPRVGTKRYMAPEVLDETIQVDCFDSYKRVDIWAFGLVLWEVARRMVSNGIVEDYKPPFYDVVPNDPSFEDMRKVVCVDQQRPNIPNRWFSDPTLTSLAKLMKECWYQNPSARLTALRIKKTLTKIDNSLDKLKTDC
Sequence of Serine/threonine-protein kinase SIK2 (Q9H0K1 whole entry, the tested form may be a part): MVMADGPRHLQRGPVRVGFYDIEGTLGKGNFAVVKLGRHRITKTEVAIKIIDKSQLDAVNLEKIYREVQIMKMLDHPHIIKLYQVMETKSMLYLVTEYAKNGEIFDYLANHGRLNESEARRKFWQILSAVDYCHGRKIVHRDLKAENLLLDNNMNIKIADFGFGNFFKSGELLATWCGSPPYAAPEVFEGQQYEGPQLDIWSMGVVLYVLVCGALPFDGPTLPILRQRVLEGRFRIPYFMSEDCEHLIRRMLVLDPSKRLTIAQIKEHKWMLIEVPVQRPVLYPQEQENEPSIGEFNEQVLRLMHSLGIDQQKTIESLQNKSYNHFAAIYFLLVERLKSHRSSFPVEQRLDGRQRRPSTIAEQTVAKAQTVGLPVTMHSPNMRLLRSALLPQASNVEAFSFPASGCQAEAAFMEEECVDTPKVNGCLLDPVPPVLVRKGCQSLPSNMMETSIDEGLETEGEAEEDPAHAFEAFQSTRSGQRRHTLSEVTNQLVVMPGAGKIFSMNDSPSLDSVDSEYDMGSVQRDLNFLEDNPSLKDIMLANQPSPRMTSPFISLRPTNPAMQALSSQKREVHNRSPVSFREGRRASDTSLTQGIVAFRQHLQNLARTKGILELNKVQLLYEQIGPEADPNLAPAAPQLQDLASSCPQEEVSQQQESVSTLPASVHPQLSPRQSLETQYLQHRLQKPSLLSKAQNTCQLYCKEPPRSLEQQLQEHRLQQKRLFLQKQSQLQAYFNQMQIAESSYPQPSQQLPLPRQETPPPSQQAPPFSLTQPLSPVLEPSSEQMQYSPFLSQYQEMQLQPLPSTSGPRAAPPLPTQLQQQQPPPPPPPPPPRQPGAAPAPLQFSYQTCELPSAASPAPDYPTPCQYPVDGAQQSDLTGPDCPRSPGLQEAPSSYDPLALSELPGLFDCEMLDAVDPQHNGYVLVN

Row | Compound | pIC50 [1] | Kinetic_solubility [2] [µM] | pIC50 [3] | pIC50 [4] | pIC50 [5] | pIC50 [6] | Kinetic solubility [2] [µM] | % control [7] [%] | % control [8] [%] | pIC50 [9] | pIC50 [10]
1 | NS(=O)(=O)c1ccc(CNc2nc(Nc3cccc(NC(=O)N4CCCC4)c3)ncc2Br)cc1 | < 5.00 | 20 | 6.31 | – | – | – | – | – | – | – | –
2 | c1cc(CN2CCOCC2)cc(Nc2nccc(NCCc3cnc[nH]3)n2)c1 | < 5.00 | – | – | 6.73 | 6.27 | 5.04 | 200 | 65 | 58 | – | –
3 | NS(=O)(=O)c1ccc(CNc2nc(Nc3cccc(CN4CCOCC4)c3)ncc2Br)cc1 | < 5.00 | – | – | – | – | – | 4.7 | – | – | < 5.00 | –
4 | NS(=O)(=O)c1ccc(CNc2nc(Nc3cccc(CN4CCOCC4)c3)ncc2C2CC2)cc1 | < 5.00 | 118.7 | – | – | – | – | – | – | – | – | 5.88
